# MEKK2 WT-MEK5 = modulators of MEK5 binding to wildtype MEKK2, primary screen, biochemical, multiplex bead flow cytometry, Alexa488-MEK5 | Mitogen-activated protein kinase kinase kinase 2 (Homo sapiens), Q9Y2U5 | Alexa488-MEK5 binding to MEKK2 WT; actives lie on both sides | binding response (% of control), % at 10 µM | hit rate 1.1% among 290,000; in the data active = binding response below about 67% or above about 130%; inconclusive = no clear call, values can overlap the other calls; inactive = in between
# MEKK2mut PB1 HTS = MEK5 binding signal on mutant MEKK2 PB1, primary screen, biochemical, multiplex bead flow cytometry, Alexa488-MEK5 | Alexa488-MEK5 binding to MEKK2 mutant | percent response, % at 10 µM | hit rate 0.35% among 290,000; in the data active = percent response above about 24%, passing the limit was not always enough
# MEKK3 PB1 HTS = modulators of MEKK3-MEK5 PB1 binding, primary screen, biochemical, wildtype MEKK3, multiplex bead flow cytometry, Alexa488-MEK5; Mitogen-activated protein kinase kinase kinase 3 (Homo sapiens), Q99759; bead-based flow cytometry, Alexa488-MEK5 binding to MEKK3; actives lie on both sides; 0 = blocked by unlabeled MEK5, 100 = vehicle; binding response (% of control), % at 10 µM; hit rate 1.4% among 290,000; AID 1529, 2009;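 active = binding response more than 3 SD above or below the average of its plate-row segment, actives on both sides; inconclusive = wells at one plate position flagged as instrument error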;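 also: Alexa488 bead fluorescence after subtracting the streptavidin-only scavenger bead signal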
# Target sequence (Q99759 whole entry, looked up): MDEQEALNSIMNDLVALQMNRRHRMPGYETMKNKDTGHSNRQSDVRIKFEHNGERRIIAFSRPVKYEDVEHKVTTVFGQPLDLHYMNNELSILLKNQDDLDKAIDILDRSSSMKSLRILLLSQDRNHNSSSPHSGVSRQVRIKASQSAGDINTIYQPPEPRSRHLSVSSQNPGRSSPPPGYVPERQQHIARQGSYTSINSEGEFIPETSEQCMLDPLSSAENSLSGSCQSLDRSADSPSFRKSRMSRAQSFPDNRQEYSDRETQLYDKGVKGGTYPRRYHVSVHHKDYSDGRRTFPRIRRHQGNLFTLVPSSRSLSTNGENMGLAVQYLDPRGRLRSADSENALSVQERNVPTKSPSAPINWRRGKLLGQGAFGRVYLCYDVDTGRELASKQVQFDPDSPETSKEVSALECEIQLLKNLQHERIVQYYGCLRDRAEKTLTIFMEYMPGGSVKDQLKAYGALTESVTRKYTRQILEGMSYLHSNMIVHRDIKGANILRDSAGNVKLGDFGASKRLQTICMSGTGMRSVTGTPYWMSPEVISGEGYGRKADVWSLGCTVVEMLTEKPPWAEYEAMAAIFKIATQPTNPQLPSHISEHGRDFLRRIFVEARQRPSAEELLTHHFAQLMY
# Hep lipid drop = inhibitors of hepatocyte lipid droplet formation, primary screen, imaging, high-throughput imaging, BODIPY stain; AML12 mouse hepatocytes, oleate lipid droplets; inhibition, % at 6.5 µM; hit rate 0.4% among 240,000; AID 1656, 2009;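 active = lipid droplet intensity inhibited by at least 50%, with more than 500 cells counted; inconclusive = wells with under 300 cells, treated as cytotoxic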
#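 Assay system: AML12 mouse liver cells | Compound: 6.5 µM single-point dosing | Schedule: Overnight exposure | Technique: Fluorescence imaging, 20x objective, two fields per well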
# Hits are given with their value; n = inactive; u = inconclusive; x = no result shown; ! = not active in a repeat; [ ] = another dose, or the depositor's remark. Rows were chosen to be rich in hits. Some 2.6% of all compounds tested hit in one or more screens of this group.
SMILES,MEKK2 WT-MEK5,MEKK2mut PB1 HTS,MEKK3 PB1 HTS,Hep lipid drop
CCN(CC)CCNC(=O)c1[nH]c2ccc(OCc3ccccc3)cc2c1C,184.0,n,n,n
CC1CCC(C(C)C)C(OC(=O)Cn2c(-c3ccc(Br)cc3)[n+](C)c3ccccc32)C1 (stereo not drawn),147.0!,n,n,n
Cc1nc(NC2=NCN(C3CCCCC3C)CN2)nc2ccccc12 (stereo not drawn),139.0,n,n,n
CCN1CCCC1CNC(=O)c1ccc2c(c1)NC(=O)/C(=C\c1ccc(OC)c(OC)c1)S2 (stereo not drawn),153.0[inhibitor],25.0,n,n
CCN(CC)S(=O)(=O)c1ccc(N2CCN(C)CC2)c(NC(=O)Nc2ccc(C)cc2)c1,146.0,n,n,n
CC12CC3(C)CC(C)(C1)CC(C(=O)NCc1cccnc1)(C2)C3,n,n,n,n
O=C1CCC(C(=O)N(Cc2cccs2)C2(C(=O)NC3CCCCC3)CCCCC2)N1 (stereo not drawn),n,n,n,n
Oc1c(N=Nc2ccccn2)ccc2ccccc12,36.0,n,n,x
COc1cccc(Cn2nc3c4cc(F)ccc4n(Cc4ccc(F)cc4)cc-3c2=O)c1,n,n,n,n
COc1cc2c(cc1NC(=O)CN1C(=O)NC3(CCc4ccccc43)C1=O)oc1ccccc12 (stereo not drawn),10.0,n,n,x
Cc1ccc(C)c(N=Nc2ccc(O)c3ncccc23)c1,n,n,n,n
CCOc1ccc(-c2nn[nH]n2)cc1,n,n,n,n
Cc1cccc(/C=C2/Sc3ccc(C(=O)NCCN4CCCC4)cc3NC2=O)c1,183.0,46.0,n,n
c1ccc2c(c1)nc(Nc1ccc(N3CCCCC3)cc1)c1nncn12,-4.0,n,n,n
CCOc1ccc(/C=N/Nc2ccc(C(F)(F)F)cc2[N+](=O)[O-])cc1O,n,n,n,74.1
CCN(CC)c1ccc(/C=C/c2cccc[n+]2C)c(OC)c1,12.0,n,n,n
CC12CCC(C(=O)NNc3ccccc3)(OC1=O)C2(C)C (stereo not drawn),n,n,n,n
CCOc1cc(/C=C2\C(=O)N(CCc3ccc(OC)c(OC)c3)C(C)=C2C(=O)OC)ccc1O,n,n,60.0[inhibitor],n
O=C(NCc1ccco1)C(=O)NCC(c1ccco1)N1CCOCC1 (stereo not drawn),n,n,n,n
c1ccc2c(c1)Cn1nc(Cc3nc4c(s3)CCCC4)nc1-2,n,n,n,x
CCN(CC)CCCNc1ccc(-c2nnc(-c3ccc(OCC(C)C)cc3)o2)cn1,165.0,36.0,n,n
CCn1c(=N)n(CC(=O)c2cccc([N+](=O)[O-])c2)c2ccccc21,n,n,n,n
Oc1ccc(Cl)cc1C1=NNC(c2ccc(Cl)cc2)C1 (stereo not drawn),n,n,135.0,n
Cc1cc(=O)oc2cc(OC(C)C(=O)Nc3ccc(N4CCCCC4)cc3)ccc12 (stereo not drawn),-1.0,n,n,n
CCOC(=O)c1c(C)oc2ccc(O)c(CN(C)C)c12,n,n,n,n
SMILES,MEKK2 WT-MEK5,MEKK2mut PB1 HTS,MEKK3 PB1 HTS,Hep lipid drop
COc1ccc(CNC2CCSc3ccccc32)cc1OC (stereo not drawn),n,n,n,n
COc1ccc(NC(=O)CSc2nc3ccccc3nc2N2CCCC2)cc1,n,n,n,50.0
CCN(CC)c1ccc2c(Cl)c(Br)c(=O)oc2c1,-27.0,n,n,x
COc1ccccc1CNC(=O)N/C=C/c1ccc(Cl)cc1,n,n,n,n
CC[C@H](C)[C@@H](NC(=O)O[C@@H]1C(=O)c2cc(Br)ccc2O[C@H]1c1ccc2c(c1)OCO2)C(=O)OC,n,n,78.0[inhibitor],n
CCOC1=C/C(=C/c2c(N)n3nc(S(=O)(=O)CC)sc3nc2=O)C=CC1=O,x,x,x,n
Cc1ccc(C(=O)N2CCSC2=S)cc1,-10.0,n,n,n
Cc1cc(Nc2ccc(Cl)cc2)nc(NCc2ccccc2)n1,159.0,n,n,n
CC(=O)Nc1ccc(NC(=O)CCC(=O)OCC(=O)c2ccc(F)cc2)cc1,n,n,n,n
CCOc1ccc(CCNC(=O)Cn2ccc3ccccc3c2=O)cc1OCC,n,n,n,50.0
O=S(=O)(Cc1ccccc1)N1CCc2ccccc21,x,74.0,n,n

# Source: PubChem BioAssay
